Results as given in ChEMBL document CHEMBL1137412, “Molecular tongs containing amino acid mimetic fragments: new inhibitors of wild-type and mutated HIV-1 protease dimerization” (J Med Chem, 2006).
pKi: −log10 of the molar value. Values belong to the compound of their own block, whether it stands above or below them.

Assays:
[1] = biological target: T1, Human immunodeficiency virus type 1 protease (Human immunodeficiency virus 1, UniProt Q72874); assay: Inhibition of wild type HIV1 protease
Outline: (§1)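 Recombinant HIV-1 protease (wild-type or mutant) assayed fluorometrically with substrate DABCYL-γ-abu-Ser-Gln-Asn-Tyr-Pro-Ile-Val-Gln-EDANS (emission 490 nm). Conditions: 100 mM sodium acetate, 1 mM EDTA, 1 M NaCl, pH 4.7, 30 °C, 3% v/v DMSO final. Typically 7.5 nM enzyme and 5.2 µM substrate.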

[2] = biological target: T1, Human immunodeficiency virus type 1 protease; assay: Inhibition of dimerization of HIV1 protease ANAM-11 mutant; outline: as §1
[3] = biological target: Human immunodeficiency virus type 1 protease (Human immunodeficiency virus 1, UniProt Q72874, V82A); assay: Inhibition of dimerization of HIV1 protease V82A mutant; outline: as §1
[4] = biological target: T1, Human immunodeficiency virus type 1 protease; assay: Inhibition of dimerization of HIV1 protease […] mutant; outline: as §1
[5] = biological target: Human immunodeficiency virus type 1 protease (Human immunodeficiency virus 1, UniProt Q72874, G48V/L90M); assay: Inhibition of dimerization of HIV1 protease G48V/L90M mutant; outline: as §1
[6] = biological target: T1, Human immunodeficiency virus type 1 protease; assay: Inhibition of dimerization of HIV1 protease MDR-HM mutant; outline: as §1
[7] = biological target: Human immunodeficiency virus type 1 protease (Human immunodeficiency virus 1, UniProt Q72874, D30N); assay: Inhibition of dimerization of HIV1 protease D30N mutant; outline: as §1
[8] = biological target: T1, Human immunodeficiency virus type 1 protease; assay: Inhibition of wild type HIV1 protease dimerization; outline: as §1
[9] = biological target: Human immunodeficiency virus type 1 protease (Human immunodeficiency virus 1) (UniProt Q72874); assay: Inhibition of wild type HIV1 protease dimerization at 5 uM
[10] = biological target: Human immunodeficiency virus type 1 protease (Human immunodeficiency virus 1) (UniProt Q72874); assay: Inhibition of wild type HIV1 protease at 5 uM
Outline: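 Recombinant wild-type HIV-1 protease (7.5 nM) was run with fluorogenic substrate DABCYL-γ-abu-Ser-Gln-Asn-Tyr-Pro-Ile-Val-Gln-EDANS (5.2 µM) in 100 mM sodium acetate, 1 mM EDTA, 1 M NaCl, pH 4.7, 30 °C. DMSO was kept at 3% v/v final. Emission was read at 490 nm. Percent inhibition was measured at 5 µM compound.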

[11] = Stability in presence of 20% fetal calf serum; assay type: ADME; conditions: cattle
Outline: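 Compound incubated in RPMI medium containing 20% fetal calf serum at 37 °C for up to 2 days. Incubation stopped with ethanol, mixture chilled to 4 °C and centrifuged, and clear supernatant analysed by RP-HPLC. Half-life from least-squares linear regression of log[I] versus time, using at least five points.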

Structure (SMILES): CC[C@H](C)[C@H](NC(=O)Cn1c(C)ccc(NC(=O)CCCOc2ccc3ccc(OCCCC(=O)N[C@H](C(=O)N[C@H](CC(C)C)C(=O)N[C@H](C(=O)OC)C(C)C)C(C)C)cc3c2)c1=O)C(=O)N[C@H](C(N)=O)[C@@H](C)O
- pKi [1]: 5.01

Structure (SMILES): COC(=O)[C@@H](NC(=O)[C@@H](CC(C)C)NC(=O)[C@@H](NC(=O)CCCOc1ccc2ccc(OCCCC(=O)Nc3ccc(C)n(CC(=O)Nc4ccc(C)n(CC(=O)OC(C)(C)C)c4=O)c3=O)cc2c1)C(C)C)C(C)C
- pKi [1]: 5.08

Structure (SMILES): COC(=O)[C@@H](NC(=O)[C@@H](CC(C)C)NC(=O)[C@@H](NC(=O)CCCOc1ccc2ccc(OCCCC(=O)NC(C(=O)Nc3cccn(CC(N)=O)c3=O)C(C)C)cc2c1)C(C)C)C(C)C (some centres undefined)
- pKi [2]: 6.70
- pKi [3]: 6.62
- pKi [4]: 7.00
- pKi [5]: 6.30
- pKi [6]: 5.32
- pKi [7]: 6.30
- pKi [8]: 6.40

Structure (SMILES): COC(=O)[C@@H](NC(=O)[C@H](CC(C)C)NC(=O)[C@@H](NC(=O)CCCOc1ccc2ccc(OCCCC(=O)N[C@H](C(=O)NNC(=O)c3cc(NC(C)=O)ccc3OC)C(C)C)cc2c1)C(C)C)C(C)C
- pKi [8]: 6.70

- inhibition [9]: 28%
- inhibition [10]: 28%
Structure (SMILES): COC(=O)[C@@H](NC(=O)[C@H](CC(C)C)NC(=O)[C@@H](NC(=O)CCCOc1ccc2ccc(OCCCC(=O)NNC(=O)c3cc(N)ccc3OC)cc2c1)C(C)C)C(C)C

- half-life [11]: 1680 min
Structure (SMILES): COC(=O)[C@@H](NC(=O)[C@H](CC(C)C)NC(=O)[C@@H](NC(=O)CCCOc1ccc2ccc(OCCCC(=O)N[C@H](C(=O)N[C@@H](CC(C)C)C(=O)N[C@H](C(=O)OC)C(C)C)C(C)C)cc2c1)C(C)C)C(C)C

Structure (SMILES): COC(=O)[C@@H](NC(=O)[C@H](CC(C)C)NC(=O)[C@@H](NC(=O)CCCOc1ccc2ccc(OCCCC(=O)N[C@H](C(=O)Nc3cccn(CC(N)=O)c3=O)C(C)C)cc2c1)C(C)C)C(C)C
- half-life [11]: 2460 min
